Experimental data pooled from the literature.
Target: Mitogen-activated protein kinase kinase kinase 3 (MAP3K3, Homo sapiens, UniProt Q99759)
One construct used (Q99759 1-626): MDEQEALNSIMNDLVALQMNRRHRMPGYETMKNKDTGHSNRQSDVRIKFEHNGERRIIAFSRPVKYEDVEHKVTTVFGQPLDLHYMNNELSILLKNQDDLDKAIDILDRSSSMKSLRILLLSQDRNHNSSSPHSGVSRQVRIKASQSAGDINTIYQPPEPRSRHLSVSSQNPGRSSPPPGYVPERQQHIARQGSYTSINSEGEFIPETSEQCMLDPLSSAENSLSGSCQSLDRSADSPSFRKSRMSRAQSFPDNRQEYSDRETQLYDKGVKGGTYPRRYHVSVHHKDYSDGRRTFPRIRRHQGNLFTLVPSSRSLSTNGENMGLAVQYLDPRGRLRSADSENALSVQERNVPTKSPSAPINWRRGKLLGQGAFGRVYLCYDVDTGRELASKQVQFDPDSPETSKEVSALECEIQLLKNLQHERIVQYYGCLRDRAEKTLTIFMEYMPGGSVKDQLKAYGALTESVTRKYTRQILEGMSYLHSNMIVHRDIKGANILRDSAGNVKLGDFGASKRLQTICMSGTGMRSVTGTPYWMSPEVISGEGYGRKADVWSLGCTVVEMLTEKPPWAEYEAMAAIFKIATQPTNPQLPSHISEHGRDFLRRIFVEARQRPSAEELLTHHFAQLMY

SMILES | observed | action | method | tested at | quantity | result
CC(C)S(=O)(=O)c1ccc2nccc(Nc3ccc4sc(C5CCCC5)nc4c3)c2c1 | enzyme activity | inhibitor |  | 1 µM | activity vs control | 105%
Cc1cc(O)c(-c2ccc([C@@H](C)CN(C)C)cc2)c2c1[nH]c(=O)c1sccc12 | enzyme activity | inhibitor |  | 0.1 µM | inhibition | 0.395%
CCCCC(=O)Nc1ccc(-c2ccc3ncn(CCC)c(=O)c3c2)cn1 | binding |  | competition with immobilised ligand | 0.5 µM | remaining binding | 100%
C[C@H]1CC[C@H](n2c3cnccc3c3cnc(Nc4ccc5c(n4)CCN(C(=O)CO)C5)nc32)CC1 | binding |  | competition with immobilised ligand | 1 µM | remaining binding | 81%
C#Cc1cc(-c2cc(Nc3nc(N[C@@H](C)c4ccc(F)cn4)ncc3Cl)n[nH]2)ccc1C=O | enzyme activity | inhibitor |  | 0.2 µM | inhibition | 48.8%
CC#CC(=O)N1CCC[C@H]1c1nc(-c2ccc(C(=O)Nc3ccccn3)cc2)c2c(N)nccn12 | enzyme activity | inhibitor |  | 1 µM | inhibition | 25%
C1=C/COCc2cc(ccc2OCCN2CCCC2)Nc2nccc(n2)-c2cccc(c2)COC/1 | binding |  |  | 0.1 µM | remaining binding | 53%
CN1CCN(C(=O)c2ccc(NC(=O)Nc3ccc(N(C)c4ccnc(Nc5ccc(CS(C)(=O)=O)cc5)n4)cc3)cc2)CC1 | binding |  | competition with immobilised ligand | 1 µM | remaining binding | 57%
CO[C@@H]1[C@H](N(C)C(=O)c2ccccc2)C[C@H]2O[C@]1(C)n1c3ccccc3c3c4c(c5c6ccccc6n2c5c31)C(=O)NC4 | enzyme activity | inhibitor |  | 1 µM | inhibition | 86%
